Tests used:
[1] = biological target: T1, Disintegrin and metalloproteinase domain-containing protein 10 (Homo sapiens, UniProt O14672); test: Inhibition of ADAM-10
T1 sequence (O14672 whole entry): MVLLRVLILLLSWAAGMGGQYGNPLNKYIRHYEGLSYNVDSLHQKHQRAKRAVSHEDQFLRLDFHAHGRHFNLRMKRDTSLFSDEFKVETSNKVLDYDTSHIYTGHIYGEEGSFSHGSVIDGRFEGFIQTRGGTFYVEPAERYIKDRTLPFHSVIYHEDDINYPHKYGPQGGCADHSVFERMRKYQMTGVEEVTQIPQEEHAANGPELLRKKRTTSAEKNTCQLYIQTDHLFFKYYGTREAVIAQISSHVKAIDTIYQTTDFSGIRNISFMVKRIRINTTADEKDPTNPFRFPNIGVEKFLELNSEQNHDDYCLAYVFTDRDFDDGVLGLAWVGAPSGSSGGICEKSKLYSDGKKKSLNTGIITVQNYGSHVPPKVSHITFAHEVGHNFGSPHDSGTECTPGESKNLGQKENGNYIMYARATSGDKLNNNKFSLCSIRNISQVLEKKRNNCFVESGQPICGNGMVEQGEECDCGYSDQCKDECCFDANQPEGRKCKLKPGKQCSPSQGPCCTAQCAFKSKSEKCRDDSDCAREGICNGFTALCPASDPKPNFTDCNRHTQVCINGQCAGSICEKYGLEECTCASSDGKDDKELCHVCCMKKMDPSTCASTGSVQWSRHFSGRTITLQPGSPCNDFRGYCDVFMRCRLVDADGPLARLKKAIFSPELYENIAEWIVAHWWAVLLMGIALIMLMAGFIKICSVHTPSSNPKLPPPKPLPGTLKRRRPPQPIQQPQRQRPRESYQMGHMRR

[2] = biological target: 72 kDa type IV collagenase (Homo sapiens, UniProt P08253); test: Inhibition of MMP-2
72 kDa type IV collagenase, sequence (P08253 whole entry): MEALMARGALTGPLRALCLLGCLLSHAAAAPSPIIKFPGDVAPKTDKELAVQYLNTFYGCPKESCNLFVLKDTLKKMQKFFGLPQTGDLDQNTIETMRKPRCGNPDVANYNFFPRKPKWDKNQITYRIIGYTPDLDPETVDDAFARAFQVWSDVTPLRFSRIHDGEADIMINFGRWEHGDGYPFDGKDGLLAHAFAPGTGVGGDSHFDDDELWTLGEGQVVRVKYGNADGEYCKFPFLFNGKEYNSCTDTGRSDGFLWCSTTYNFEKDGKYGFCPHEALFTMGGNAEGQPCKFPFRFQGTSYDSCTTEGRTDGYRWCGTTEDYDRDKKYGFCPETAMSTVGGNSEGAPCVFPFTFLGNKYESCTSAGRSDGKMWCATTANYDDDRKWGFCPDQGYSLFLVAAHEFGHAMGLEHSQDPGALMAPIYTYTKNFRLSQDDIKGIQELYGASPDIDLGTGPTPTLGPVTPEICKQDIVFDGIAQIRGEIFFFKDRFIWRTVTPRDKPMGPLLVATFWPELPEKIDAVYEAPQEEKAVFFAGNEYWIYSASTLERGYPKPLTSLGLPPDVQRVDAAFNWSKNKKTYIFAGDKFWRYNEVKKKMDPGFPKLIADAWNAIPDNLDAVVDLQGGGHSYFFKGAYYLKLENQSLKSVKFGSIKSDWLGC

[3] = biological target: T2, Interstitial collagenase (Homo sapiens, UniProt P03956); test: Inhibition of MMP-1
T2 sequence (P03956 whole entry): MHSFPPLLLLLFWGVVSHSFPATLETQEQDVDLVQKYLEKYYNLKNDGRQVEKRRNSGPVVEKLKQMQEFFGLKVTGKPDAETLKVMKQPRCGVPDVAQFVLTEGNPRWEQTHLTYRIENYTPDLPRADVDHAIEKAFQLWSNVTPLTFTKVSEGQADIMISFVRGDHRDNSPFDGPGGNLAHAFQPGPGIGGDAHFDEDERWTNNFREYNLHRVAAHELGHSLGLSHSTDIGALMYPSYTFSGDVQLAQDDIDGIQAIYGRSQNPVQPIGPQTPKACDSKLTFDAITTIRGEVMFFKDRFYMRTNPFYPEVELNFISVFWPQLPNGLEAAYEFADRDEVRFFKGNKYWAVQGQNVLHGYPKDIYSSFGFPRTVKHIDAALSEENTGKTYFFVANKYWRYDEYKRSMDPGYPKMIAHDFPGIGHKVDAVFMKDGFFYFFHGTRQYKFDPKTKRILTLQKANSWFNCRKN

[4] = biological target: Stromelysin-1 (Homo sapiens, UniProt P08254); test: Inhibition of MMP-3
Stromelysin-1, sequence (P08254 whole entry): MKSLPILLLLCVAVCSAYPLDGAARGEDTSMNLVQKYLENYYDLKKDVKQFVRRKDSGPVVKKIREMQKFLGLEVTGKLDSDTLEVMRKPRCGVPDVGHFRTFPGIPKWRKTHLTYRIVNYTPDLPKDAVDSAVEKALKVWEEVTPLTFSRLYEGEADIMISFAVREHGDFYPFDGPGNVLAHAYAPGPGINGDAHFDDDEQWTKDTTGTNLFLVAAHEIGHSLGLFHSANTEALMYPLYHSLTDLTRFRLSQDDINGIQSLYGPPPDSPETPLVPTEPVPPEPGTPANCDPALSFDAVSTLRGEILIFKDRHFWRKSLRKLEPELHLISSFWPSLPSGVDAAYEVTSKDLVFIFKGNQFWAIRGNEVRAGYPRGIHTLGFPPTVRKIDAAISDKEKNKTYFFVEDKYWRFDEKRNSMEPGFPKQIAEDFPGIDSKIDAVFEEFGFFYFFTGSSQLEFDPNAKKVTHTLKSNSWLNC

[5] = biological target: Matrix metalloproteinase-9 (Homo sapiens, UniProt P14780); test: Inhibition of MMP-9
Matrix metalloproteinase-9, sequence (P14780 whole entry): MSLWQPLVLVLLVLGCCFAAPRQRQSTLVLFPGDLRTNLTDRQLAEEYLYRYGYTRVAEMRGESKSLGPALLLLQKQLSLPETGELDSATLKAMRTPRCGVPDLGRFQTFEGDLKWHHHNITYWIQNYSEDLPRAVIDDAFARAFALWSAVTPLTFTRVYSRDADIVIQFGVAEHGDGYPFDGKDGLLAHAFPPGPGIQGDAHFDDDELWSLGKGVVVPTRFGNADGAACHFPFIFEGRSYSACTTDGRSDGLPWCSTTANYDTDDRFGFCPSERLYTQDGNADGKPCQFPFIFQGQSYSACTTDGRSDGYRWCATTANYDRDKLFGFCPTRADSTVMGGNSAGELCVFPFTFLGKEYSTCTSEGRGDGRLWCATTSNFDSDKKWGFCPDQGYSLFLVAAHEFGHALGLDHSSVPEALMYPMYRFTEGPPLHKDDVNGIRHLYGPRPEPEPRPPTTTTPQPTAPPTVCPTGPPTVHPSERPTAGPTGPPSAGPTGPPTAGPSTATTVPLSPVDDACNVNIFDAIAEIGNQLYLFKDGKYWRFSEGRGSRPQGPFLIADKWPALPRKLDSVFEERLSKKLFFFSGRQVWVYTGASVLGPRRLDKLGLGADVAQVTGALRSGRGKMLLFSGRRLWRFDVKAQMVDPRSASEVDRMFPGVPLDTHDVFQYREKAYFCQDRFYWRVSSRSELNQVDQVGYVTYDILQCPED

[6] = Permeability across human Caco-2 cells; type: ADME, cell-based
[7] = Clearance in human microsome; type: ADME; conditions: microsomes
In short: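 Clearance projected from incubation with human microsomes and expressed in L/h/kg.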

[8] = tested on: Mus musculus; test: AUC in mouse at 5 mg/kg, po; type: ADME, organism-based, Plasma; set-up: dose 5 mg/kg, route oral; conditions: in vivo
In short: (§1)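 Oral dose of 5 mg/kg, given as a suspension.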

[9] = Half life in mouse at 5 mg/kg, po; type: ADME, organism-based; set-up: dose 5 mg/kg, route oral; conditions: in vivo; in short: as §1

SMILES	IC50 [1] [nM]	IC50 [2] [nM]	IC50 [3] [nM]	IC50 [4] [nM]	IC50 [5] [nM]	Papp [6] [×10⁻⁶ cm/s]	CL [7] [mL/min/kg]	AUC [8] [nM/L.hr]	half-life [9] [min]
CN1C[C@@H](OC(=O)N2CCCCCC2)C[C@H](C(=O)NO)[C@H]1C(=O)N1CCN(c2ccccc2)CC1	35	843	> 5000	> 5000	> 5000				
CN1C[C@@H](OC(=O)N2CC=CC2)C[C@H](C(=O)NO)[C@H]1C(=O)N1CCN(c2ccccc2)CC1	30	581	> 5000	> 5000	> 5000				
O=C(NO)[C@H]1CC(CC(=O)N2CCCC2)CN[C@@H]1C(=O)N1CC[C@H](c2ccccc2)C1 (some centres undefined)	14	365							
CC(C)C(=O)N(C)C1CN[C@H](C(=O)N2CC=C(c3ccccc3)CC2)[C@@H](C(=O)NO)C1 (some centres undefined)	23	11							
O=C(NO)[C@H]1CC(CC(=O)N2CCCC2)CN[C@@H]1C(=O)N1CC=C(c2ccccc2)CC1 (some centres undefined)	17	< 5							
COC(=O)N1C[C@@H](OC(=O)N2CCCC2)C[C@H](C(=O)NO)[C@H]1C(=O)N1CCN(c2ccccc2)CC1	20	613	> 5000	> 5000	> 5000				
O=C(NO)[C@H]1CC(OC(=O)N2CCCC2)CN[C@@H]1C(=O)N1CC[C@H](c2ccccc2)C1 (some centres undefined)	83	> 2000	> 5000	> 5000	> 5000				
NCCCCNC(=O)CC1CN[C@H](C(=O)N2CCC(c3ccccc3)C2)[C@@H](C(=O)NO)C1 (some centres undefined)	161	1660							
O=C(NO)[C@H]1CC(OC(=O)N2CCCC2)CN[C@@H]1C(=O)N1CC=C(c2ccccc2)CC1 (some centres undefined)	9	102	> 5000	> 5000	498				
CN1C[C@@H](OC(=O)N2CCCC2)C[C@H](C(=O)NO)[C@H]1C(=O)N1CCN(c2ccccc2)CC1	18	471	> 5000	> 5000	> 5000				
CN1C[C@@H](OC(=O)N2CCCCCCC2)C[C@H](C(=O)NO)[C@H]1C(=O)N1CCN(c2ccccc2)CC1	26	1470	> 5000	> 5000	> 5000			323	52.8
CN(C)C(=O)O[C@H]1C[C@H](C(=O)NO)[C@@H](C(=O)N2CCN(c3ccccc3)CC2)N(C)C1	58	730	> 5000	> 5000	> 5000				

Other lines, results leading:

IC50 [1] [nM]	IC50 [2] [nM]	IC50 [3] [nM]	IC50 [4] [nM]	IC50 [5] [nM]	Papp [6] [×10⁻⁶ cm/s]	CL [7] [mL/min/kg]	AUC [8] [nM/L.hr]	half-life [9] [min]	SMILES
12	12								CN(C(=O)c1ccccc1)C1CN[C@H](C(=O)N2CC=C(c3ccccc3)CC2)[C@@H](C(=O)NO)C1 (some centres undefined)
20	432	> 5000	> 5000	> 5000					CN1C[C@@H](OC(=O)N2CCC2)C[C@H](C(=O)NO)[C@H]1C(=O)N1CCN(c2ccccc2)CC1
78	< 5								O=C(NO)[C@H]1C[C@@H](OC(=O)N2CCCC2)CN[C@@H]1C(=O)N1CC=C(c2ccccc2)CC1
60		> 5000	> 5000	> 5000					O=C(NO)[C@H]1C[C@H](OC(=O)N2CCCC2)CN[C@@H]1C(=O)N1CC=C(c2ccccc2)C1
9.6	344	> 5000	> 5000	> 5000	0.9	9.67			CN1C[C@@H](OC(=O)N2CCCCC2)C[C@H](C(=O)NO)[C@H]1C(=O)N1CCN(c2ccccc2)CC1
84	210								CN(C(=O)c1ccccc1)C1CN[C@H](C(=O)N2CC[C@H](c3ccccc3)C2)[C@@H](C(=O)NO)C1 (some centres undefined)
186	> 2000	2500	> 5000	> 5000					O=C(NO)[C@H]1CC(OC(=O)N2CCCC2)CN[C@@H]1C(=O)N1Cc2ccccc2C1 (some centres undefined)
	< 5								O=C(NO)[C@H]1CC2(CC2)CN[C@@H]1C(=O)N1CC=C(c2ccccc2)CC1
11	< 5								CC(C)OC(=O)N(C)C1CN[C@H](C(=O)N2CC=C(c3ccccc3)CC2)[C@@H](C(=O)NO)C1 (some centres undefined)
138	502								CC(C)C(=O)N(C)C1CN[C@H](C(=O)N2CC[C@H](c3ccccc3)C2)[C@@H](C(=O)NO)C1 (some centres undefined)
11	235	> 5000	> 5000	> 5000					O=C(NO)[C@H]1C[C@H](OC(=O)N2CCCC2)CN[C@@H]1C(=O)N1CCN(c2ccccc2)CC1
125	> 2000								CN1C[C@@H](OC(=O)N2CCC(F)(F)C2)C[C@H](C(=O)NO)[C@H]1C(=O)N1CCN(c2ccccc2)CC1
99	> 2000	> 5000	> 5000	> 5000					O=C(NO)[C@H]1C[C@H](OC(=O)N2CCCC2)CN[C@@H]1C(=O)N1CCC(c2ccccc2)CC1
